Where “and” joins values, the source holds several entries; their conditions need not be identical. Equal values may be shown once.
Assays:
[1] = LDL oxidation assay as spectrophotometric determination of TBARS; format: functional
Procedure, shortened: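 LDL (0.5 mg/mL protein stock) in saline/20 mM HEPES with drug in ethanol, oxidised by CuSO4 (4 × 10⁻⁴ M stock), 37 °C, 5 h, in duplicate. Stopped with EDTA; TCA/TBA added, boiled 30 min, A535 read. Malonaldehyde equivalents from tetramethoxypropane standard curve. IC50 = concentration inhibiting 50% TBARS vs ethanol controls.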

Gallus gallus [2] = species on record: Gallus gallus; assay: (§1) Hypocholesterolemic activity in 6-week old male mormocholesterolemic chickens using experiment 4; format: functional
Procedure, shortened: (§2)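 Male chickens, 6 weeks old. Test compound mixed at 50 ppm into a corn-soybean control diet; controls get the diet alone. After the feeding period, birds are fasted 36 h and refed 48 h before sacrifice. Serum total, LDL and HDL cholesterol (mg/100 mL) and triglycerides measured; expressed as mean ± SD and percent of control, n = 6–12 per group.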

Gallus gallus [3] = species on record: Gallus gallus; assay: as §1; format: functional; remark: listed apart in the source
Procedure, shortened: (§3)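 Six-week-old male chickens fed corn-soybean control diet with test compound at 50 ppm. Birds fasted 36 h, then refed 48 h before sacrifice. Serum total, LDL and HDL cholesterol and triglycerides measured (mg/100 mL), HDL/total ratio computed. Means ± SD, n = 6–12 per group, also as % of control. Significance p < 0.01 within each study.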

[4] = Compound oxidation potential using cyclic voltametry; format: ADME
HepG2 = assay: In vitro inhibition of cholesterol biosynthesis in Hep G2 cells; format: functional, Homo sapiens; design: concentration or dose not given beside the values
Procedure, shortened: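 HepG2 human hepatoma cells incubated 4 h with compound at 10 μM, DMSO vehicle controls. Mean % inhibition vs controls, SD ≤ ±10%, n ≥ 8.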

Gallus gallus [5] = species on record: Gallus gallus; assay: Ratio of HDL/total cholesterol value; format: functional; procedure, shortened: as §3
Gallus gallus [6] = species on record: Gallus gallus; assay: (§4) Hypocholesterolemic activity in 6-week old male mormocholesterolemic chickens using experiment 3; format: functional; procedure, shortened: as §3
[7] = target: T1, 3-hydroxy-3-methylglutaryl-coenzyme A reductase (Homo sapiens) (UniProt P04035); assay: In vitro suppression of HMG-CoA reductase (HMGR) in Hep G2 cells; format: cell-based; design: concentration or dose not given beside the values; settings: HepG2, concentration not given here
T1 sequence (whole entry): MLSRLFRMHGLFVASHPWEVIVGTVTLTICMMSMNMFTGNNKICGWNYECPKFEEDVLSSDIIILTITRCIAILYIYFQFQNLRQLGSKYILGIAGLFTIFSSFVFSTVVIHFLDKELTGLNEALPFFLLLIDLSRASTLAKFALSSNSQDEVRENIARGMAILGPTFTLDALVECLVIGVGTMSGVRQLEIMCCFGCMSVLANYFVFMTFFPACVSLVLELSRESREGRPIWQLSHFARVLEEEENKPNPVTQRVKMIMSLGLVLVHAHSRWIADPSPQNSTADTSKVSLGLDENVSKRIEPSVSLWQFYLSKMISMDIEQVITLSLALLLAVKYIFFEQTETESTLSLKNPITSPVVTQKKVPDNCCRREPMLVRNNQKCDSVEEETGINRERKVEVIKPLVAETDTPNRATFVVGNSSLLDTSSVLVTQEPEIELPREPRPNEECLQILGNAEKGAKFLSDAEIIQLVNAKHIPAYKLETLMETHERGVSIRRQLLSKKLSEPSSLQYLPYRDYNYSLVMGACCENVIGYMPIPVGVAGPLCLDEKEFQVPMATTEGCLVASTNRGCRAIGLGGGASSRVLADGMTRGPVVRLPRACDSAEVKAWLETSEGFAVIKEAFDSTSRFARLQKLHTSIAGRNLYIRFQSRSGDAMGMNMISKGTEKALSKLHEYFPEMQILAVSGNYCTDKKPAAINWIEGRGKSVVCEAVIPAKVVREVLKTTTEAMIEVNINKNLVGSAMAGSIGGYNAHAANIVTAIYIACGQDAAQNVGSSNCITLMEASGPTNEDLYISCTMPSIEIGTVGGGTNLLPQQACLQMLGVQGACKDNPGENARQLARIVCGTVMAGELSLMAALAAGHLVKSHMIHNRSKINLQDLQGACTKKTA
Procedure, shortened: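 HepG2 cells treated 4 h with compound at 10 μM, DMSO vehicle controls. HMG-CoA reductase activity assayed in microsomal fraction isolated at end of incubation. Mean % suppression vs controls, SD ≤ ±10%, n ≥ 8.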

Gallus gallus [8] = species on record: Gallus gallus; assay: as §4; format: functional; procedure, shortened: as §2; remark: listed apart in the source

Row | Structure (SMILES) | Potential [4] | Inhibition (HepG2) [%] | inhibition [7] [%] | further results
1 | CC(C)=CCCC1(C)CCc2cc(O)ccc2O1 (configuration not stated) | 1.2 | 35 | – | IC50 [1]: 2000 nM; LDL cholesterol (Gallus gallus [2]): 32 mg 100ml-1; HDL cholesterol (Gallus gallus [3]): 93 mg 100ml-1; Total cholesterol (Gallus gallus [3]): 131 mg 100ml-1; Triglycerides (Gallus gallus [3]): 73 mg 100ml-1; Ratio (Gallus gallus [5]): 0.71
2 | CC(C)=CCC/C(C)=C/CC/C(C)=C/CCC1CCc2cc(O)c(C)c(C)c2O1 (configuration not stated) | – | 62 | 67 | HDL cholesterol (Gallus gallus [6]): 102 mg 100ml-1; Total cholesterol (Gallus gallus [6]): 197 mg 100ml-1; Triglycerides (Gallus gallus [6]): 86 mg 100ml-1; LDL cholesterol (Gallus gallus [2]): 76 mg 100ml-1; HDL cholesterol (Gallus gallus [3]): 97 mg 100ml-1; Total cholesterol (Gallus gallus [3]): 178 mg 100ml-1; Triglycerides (Gallus gallus [3]): 83 mg 100ml-1; LDL cholesterol (Gallus gallus [8]): 85 mg 100ml-1; Ratio (Gallus gallus [5]): 0.52 and 0.54
3 | CCCCC/C=C\C/C=C\C/C=C\CCCCC1(C)CCc2cc(O)c(C)c(C)c2O1 (configuration not stated) | – | 22 | – | –
4 | CC(C)=CCC/C(C)=C/CCC1(C)CCc2c(O)cc(N3CCCC3)cc2O1 (configuration not stated) | – | 54 | – | IC50 [1]: 4000 nM
5 | CCCCC/C=C/C/C=C/CCCCCCCC1(C)CCc2cc(O)c(C)c(C)c2O1 (configuration not stated) | – | 17 | – | –
6 | CC(C)=CCC/C(C)=C/CC/C(C)=C/CCC1(C)CCc2cc(O)c(F)cc2O1 (configuration not stated) | 1.21 | 60 | 33 | IC50 [1]: 3000 nM
7 | CC(C)=CCC/C(C)=C/CC/C(C)=C/CCC1(C)C=Cc2cc(O)c(C)c(C)c2O1 (configuration not stated) | 0.92 | 69 | – | –
8 | CC(C)=CCC/C(C)=C/CC/C(C)=C/CCC1(C)CC(O)c2cc(O)c(C)c(C)c2O1 (configuration not stated) | 0.96 | 56 | – | –
9 | CCCCCCCC/C=C/CCCCCCCC1(C)CCc2cc(O)c(C)c(C)c2O1 (configuration not stated) | – | 10 | – | –
10 | CC(C)=CCC/C(C)=C/CC/C(C)=C/CCc1oc2c(C)c(C)c(O)cc2c(=O)c1O | 1.2 | 61 | – | –
11 | CC(C)=CCC/C(C)=C/CCC1(C)CCc2cc(O)ccc2O1 (configuration not stated) | – | 48 | 52 | IC50 [1]: 2000 nM; LDL cholesterol (Gallus gallus [2]): 33 mg 100ml-1; HDL cholesterol (Gallus gallus [3]): 93 mg 100ml-1; Total cholesterol (Gallus gallus [3]): 130 mg 100ml-1; Triglycerides (Gallus gallus [3]): 73 mg 100ml-1; Ratio (Gallus gallus [5]): 0.72
12 | CC(C)=CCC/C(C)=C/CCC#CCCC1(C)CCc2cc(O)c(C)c(C)c2O1 (configuration not stated) | – | 81 | 46 | –
13 | CC(C)=CCC/C(C)=C/CC/C(C)=C/CCC1(C)CCc2cccc(O)c2O1 (configuration not stated) | 1.24 | 46 | – | –
14 | CC(C)=CCC/C(C)=C/CC/C=C\CCC1(C)CCc2cc(O)c(C)c(C)c2O1 (configuration not stated) | – | 81 | 45 | –
15 | CC(C)=CCC/C(C)=C/CC/C(C)=C/CCC1(C)CCc2ccc(O)c(O)c2O1 (configuration not stated) | 1.26 | 27 | – | –
16 | COc1cc2c(c(C)c1C)OC(C)(CC/C=C(\C)CC/C=C(\C)CCC=C(C)C)CC2 (configuration not stated) | – | 0 | – | –
17 | CC(C)=CCC/C(C)=C/CC/C(C)=C/CCc1cc(=O)c2cc(O)c(C)c(C)c2o1 | – | 71 | – | –
18 | CC(C)=CCC/C(C)=C/CC/C(C)=C/CCC1(C)CCc2cc(F)ccc2O1 (configuration not stated) | – | 35 | – | –
19 | CC(C)=CCC/C(C)=C/CC/C(C)=C/CCC1(C)CCc2c(C)c(O)cc(C)c2O1 (configuration not stated) | 1.05 | 43 | 21 | IC50 [1]: 7000 nM
